From the array DNA melting data of Ke et al. (doi:10.1101/2024.01.08.574731)

Columns and labels:
[1] = folding enthalpy; higher = less favourable; fluorescence melt of hairpins on a sequencing array, two-state fit; settings: sodium 0.088 M
How it was run: (§1)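 Bootstrapped two-state fits yielded melting temperature and folding enthalpy for library hairpins. Cy3 fluorescence, with annealed Cy3 and quencher oligos, was imaged on a sequenced MiSeq flow cell in 50 mM Na-HEPES pH 8.0, 25 mM NaCl in 2.5 °C steps up to 60 °C, and normalised to pre-quench Cy3 and to control constructs. Four replicates were combined by inverse variance, and fitted temperatures were raised by 9.35 °C to match UV melts.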

[2] = melting temperature; fluorescence melt of hairpins on a sequencing array, two-state fit, raised by 9.35 °C to match UV melts; settings: sodium 0.088 M
How it was run: as §1

Sequence	folding enthalpy [1] [kcal/mol]	Tm [2] [°C]
GCCCCGGGAAACCGGGAC (.(((((....))))).)	-12.2	53.7
GCCCCGTCGAAAGACGGC (((..(((....))))))	-4.65	34.4
GCCCCTCGAAAGAGTGGC (((.(((....))).)))	-38	52.6
GCCCCTGGAAACAGGGAC (.(((((....))))).)	-13.9	51.1
GCCCCTGGAAACGGGGGC (((((.(....).)))))	-33.7	66.6
GCCCGACCGAAAGGTGGC (((..(((....))))))	-17.1	51
GCCCGACGAAAGTCAGGC (((.(((....))).)))	-31.8	57.3
GCCCGACGAAAGTCTGGC (((.(((....))).)))	-32.4	55.5
GCCCGAGCGAAAGCTGGC (((..(((....))))))	-16.1	50.9
GCCCGAGGAAACCCAGGC (((.(.(....).).)))	-16.5	28.1
GCCCGAGGAAACCCGAGC ((.((.(....).)).))	-17.1	30.8
GCCCGAGGAAACCCGGAC (.(((.(....).))).)	-19.3	32.7
GCCCGAGGAAACCCGGGC (((((.(....).)))))	-40.6	60.6
GCCCGAGGAAACTCGAGC ((.((((....)))).))	-31	48.4
GCCCGAGGAAACTTGGGC ((((.((....)).))))	-41.1	58.1
GCCCGCACGAAAGTGGGC (((..(((....))))))	-24	57.4
GCCCGCCCGAAAGGGGGC (((..(((....))))))	-13.2	60.2
GCCCGCGAAAGCGAGGGC ((((((....)))..)))	-28	68.7
GCCCGCGAAAGCGATGGC ((((((....)))..)))	-19.8	62
GCCCGGCGAAAGCACGGC (((..((....))..)))	-13.3	57.1
GCCCGGCGAAAGCCAAGC ((..(((....)))..))	-10.7	35.7
GCCCGGCGAAAGCCCAGC ((..(((....)))..))	-9.79	32.7
GCCCGGCGAAAGCCCTGC ((..(((....)))..))	-8.41	30.7

Sequence	folding enthalpy [1] [kcal/mol]	Tm [2] [°C]
GCCCGGCGAAAGCCGCGC ((.((((....)))).))	-17.4	60.1
GCCCGGCGAAAGCCGTGC ((.((((....)))).))	-13.9	59.8
GCCCGGCGAAAGCCTGGC (((.(((....))).)))	-25.8	64.6
GCCCGGCGAAAGCGGTGC ((.(.((....)).).))	-15.6	56.5
GCCCGGCGAAAGCTAGGC (((..((....))..)))	-21.5	56.7
GCCCGGCGAAAGCTCGGC (((..((....))..)))	-16.4	52.7
GCCCGGCGAAAGCTGCGC ((.(.((....)).).))	-17.6	44.2
GCCCGGGGAAACCCGAGC ((.((((....)))).))	-25.2	52.9
GCCCGGGGAAACTCGGGC (((((.(....).)))))	-37.5	67.2
GCCCGTACGAAAGTAGGC (((..(((....))))))	-17.9	46.3
GCCCGTGGAAACACGGAC (.(((((....))))).)	-14.5	50.2
GCCCTAACGAAAGTTGGC (((..(((....))))))	-20.7	38.5
GCCCTAGGAAACCAGGGC (((((.(....).)))))	-47	52.5
GCCCTAGGAAACTAGGGC (((((((....)))))))	-31.2	67.5
GCCCTAGGAAACTGGGGC ((((.((....)).))))	-33.7	55.4
GCCCTCCGAAAGGAGGC (((.(((....))))))	-11.9	61.2
GCCCTCGAAAGAGTGGGC ((((((....)))..)))	-25.6	52.7
GCCCTCGCGAAAGCGGGC (((..(((....))))))	-14.2	59.6
GCCCTGCGAAAGCAGCGC ((.((((....)))).))	-17.5	56.2
GCCCTGCGAAAGCATCGC ((..(((....)))..))	-7.06	33.6
GCCCTGCGAAAGCGAGGC (((..((....))..)))	-11.5	54.2
GCCCTGCGAAAGCTGCGC ((.(.((....)).).))	-16.9	40.2
GCCCTGGGAAACCAGGAC (.(((((....))))).)	-13.7	48.6

Sequence	folding enthalpy [1] [kcal/mol]	Tm [2] [°C]
GCCCTGGGAAACTGGGGC ((((..(....)..))))	-38	51.5
GCCCTTACGAAAGTAGGC (((..(((....))))))	-20.6	39.1
GCCCTTGGAAACAAGGAC (.(((((....))))).)	-17.5	40.1
GCCGAAACGAAAGTTGGC (((..(((....))))))	-22.3	48
GCCGAAGGAAACTTTGGC (((.(((....))).)))	-39.5	51
GCCGACCCGAAAGGGGGC (((..(((....))))))	-18.4	55.7
GCCGACGAAAGTCAAGGC ((((((....)))..)))	-31.1	55.1
GCCGACGAAAGTCACGGC ((((((....)))..)))	-26.8	53.1
GCCGACGAAAGTCGCGGC ((((((....)))..)))	-14.3	59.2
GCCGACGAAAGTCTGGGC ((((((....)))..)))	-27.6	54.6
GCCGACGGAAACGCCGAC (.((.((....)).)).)	-16.7	36.4
GCCGACGGAAACGCCGGC ((((.((....)).))))	-38.7	63
GCCGACGGAAACGTCGAC (.(((((....))))).)	-14.9	55.4
GCCGAGCGAAAGCACCGC ((.(.((....)).).))	-14.1	38.5
GCCGAGCGAAAGCACTGC ((.(.((....)).).))	-18.8	36.4
GCCGAGCGAAAGCGCCGC ((.(.((....)).).))	-12	41.9
GCCGAGCGAAAGCTATGC ((..(((....)))..))	-12.5	38.8
GCCGAGGGAAACCTCGAC (.(((((....))))).)	-14.1	49.5
GCCGATACGAAAGTAGGC (((..(((....))))))	-33	49.3
GCCGATCGAAAGATAGGC (((.(((....))).)))	-41	61
GCCGATCGAAAGATGGC (((.(((....))))))	-26.7	54.5
GCCGATCGAAAGATGGGC (((.(((....))).)))	-40.4	55.9
GCCGATCGAAAGATTGGC (((.(((....))).)))	-45.5	61.1

Sequence	folding enthalpy [1] [kcal/mol]	Tm [2] [°C]
GCCGATTCGAAAGAAGGC (((..(((....))))))	-28.9	43.2
GCCGCCGAAAGGCACGGC ((((((....)))..)))	-16.7	62.6
GCCGCCGAAAGGCTCGGC ((((((....)))..)))	-17.6	56.7
GCCGCCGGAAACGACGGC ((((.((....)).))))	-33.7	67
GCCGCCGGAAACGGCAGC ((.((((....)))).))	-15.9	59.1
GCCGCCGGAAACGGCGAC (.(((((....))))).)	-10.6	60.9
GCCGCCTCGAAAGAGGGC (((..(((....))))))	-8.74	51.1
GCCGCGACGAAAGTCGGC (((..(((....))))))	-9.47	62.4
GCCGCGCCGAAAGGCGGC (((..(((....))))))	-9.11	67.6
GCCGCGCGAAAGCCCAGC ((.(.((....)).).))	-12.7	29.9
GCCGCGCGAAAGCCTGGC (((..((....))..)))	-17.5	53.8
GCCGCGCGAAAGCGCTGC ((.((((....)))).))	-16.6	61.5
GCCGCGCGAAAGCTAGGC (((..((....))..)))	-28.2	62.5
GCCGCGGGAAACCGCAGC ((.((((....)))).))	-16.9	59.3
GCCGCGTCGAAAGACGGC (((..(((....))))))	-9.58	56.9
GCCGCTACGAAAGTAGGC (((..(((....))))))	-18	51
GCCGCTGGAAACGGTGGC (((.(.(....).).)))	-44.9	51.7
GCCGGAACGAAAGTTGGC (((..(((....))))))	-24.3	47.4
GCCGGAGCGAAAGCTGGC (((..(((....))))))	-21.6	55.4
GCCGGAGGAAACTCCAGC ((.((((....)))).))	-23.8	40.9
GCCGGAGGAAACTTCGGC ((((.((....)).))))	-38.6	56.3
